Data set [1] has as its system rhinovirus A22. Briefly: Tested for antirhinoviral activity against the rhinovirus serotype 22. Format: functional. As to conditions: Rhinovirus A. In a few lines:
(§1)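 Selected compounds were tested across a 15-serotype rhinovirus panel: the five secondary serotypes plus 10 more. An MIC was recorded for each serotype. MIC80, the concentration inhibiting 80% of serotypes tested, was also derived from this panel.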

Data set [2] deals with rhinovirus A41. Briefly: Tested for antirhinoviral activity against the rhinovirus serotype 41. Format: functional. The settings on record: Rhinovirus A. In short, it runs like this: as §1
Data set [3] has as its system rhinovirus A25. Nature of the data set: Tested for antirhinoviral activity against the rhinovirus serotype 25. Format: functional. As to conditions: Rhinovirus A. In short, it runs like this: as §1
The subject of data set [4] is rhinovirus A2. Nature of the data set: Antiviral activity determined by ability to inhibit the HRV-2( human rhinovirus type -2) virus by plaque reduction assay in vitro. The settings on record: Rhinovirus A. It is filed as functional. In short, it runs like this: (§2)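 Plaque reduction assay against human rhinovirus type 2 (HRV-2), following an earlier reported method. The value is the MIC, the minimum inhibitory concentration.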

Data set [5] has as its system rhinovirus B6. Nature of the data set: Tested for antirhinoviral activity against the rhinovirus serotype 6. Format: functional. The settings on record: Rhinovirus B. In short, it runs like this:
as §1

For data set [6], the system named is rhinovirus A1B. Briefly: Tested for antirhinoviral activity against the rhinovirus serotype 1B. Format: functional, human rhinovirus type 1b. The settings on record: Rhinovirus A. In a few lines: as §1
Data set [7] concerns rhinovirus B86. Briefly: Tested for antirhinoviral activity against the rhinovirus serotype 86. Format: functional. The settings on record: Rhinovirus B. In short, it runs like this:
as §1

Data set [8] deals with rhinovirus A50. Nature of the data set: Tested for antirhinoviral activity against the rhinovirus serotype 50. The settings on record: Rhinovirus A. It is filed as functional. In a few lines:
as §1

Data set [9] can be described thus: Partition coefficient (logP). It is filed as physicochemical. As to conditions: octanol/water.
For data set [10], the system named is rhinovirus A2. Briefly: Tested for antirhinoviral activity against the rhinovirus serotype 2. It is filed as functional, human rhinovirus type 2. The settings on record: Rhinovirus A. In a few lines:
as §1

Data set [11] relates to rhinovirus A15. Nature of the data set: Tested for antirhinoviral activity against the rhinovirus serotype 15. Format: functional. The settings on record: Rhinovirus A. In a few lines: as §1
For data set [12], the system named is rhinovirus A30. Nature of the data set: Tested for antirhinoviral activity against the rhinovirus serotype 30. Format: functional. As to conditions: Rhinovirus A. In short, it runs like this:
as §1

The test system of data set [13] is rhinovirus A2. Nature of the data set: Antirhinovirus activity was assessed and the maximum testable concentration that causes no apparent effects on the cell monolayers was determined against HRV-2 virus in vitro. It is filed as functional, human rhinovirus type 2.
In data set [14] the test system is Human rhinovirus sp. Nature of the data set: Mean of MIC's was determined for the five types of virus like HRV-2, HRV-1A,HRV-22,HRV-41 and HRV-50. It is filed as functional. In a few lines:
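MIC measured by plaque reduction against HRV-2 first. The value is the mean of the MICs across these five serotypes.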

Data set [15] concerns rhinovirus A21. Nature of the data set: Tested for antirhinoviral activity against the rhinovirus serotype 21. The settings on record: Rhinovirus A. It is filed as functional. In a few lines:
as §1

In data set [16] the test system is rhinovirus A67. Nature of the data set: Tested for antirhinoviral activity against the rhinovirus serotype 67. It is filed as functional. As to conditions: Rhinovirus A. In a few lines:
as §1

The test system of data set [17] is rhinovirus B14. Nature of the data set: Tested for antirhinoviral activity against the rhinovirus serotype 14. It is filed as functional, human rhinovirus type 14. As to conditions: Rhinovirus B. In short, it runs like this:
as §1

Data set [18] relates to Human rhinovirus 1A. Briefly: Tested for antirhinoviral activity against the rhinovirus serotype 1A. It is filed as functional. In short, it runs like this: as §1
The subject of data set [19] is human rhinovirus (15-serotype panel). Nature of the data set: Antirhinovirus activity was determined by the ability to inhibit the growth of 80% of a panel of 15 human rhinovirus serotypes.
The subject of data set [20] is rhinovirus A89. Briefly: Tested for antirhinoviral activity against the rhinovirus serotype 89. It is filed as functional, human rhinovirus type 89. As to conditions: Rhinovirus A. In a few lines:
as §1

In data set [21] the test system is rhinovirus A2. Briefly: Antirhinovirus activity was determined by the ability to inhibit the HRV-2( human rhinovirus type -2) virus by plaque reduction assay in vitro; IA is inactive. Format: functional, organism-based. In short, it runs like this:
as §2

SMILES strings stand for the structures. In brackets after ≈: the same amount, converted by molar mass. Activity calls are given as the source filed them. No cut-off for these calls is given here. Bounds are passed on as bounds.

On to `Cc1cc(CCCCCOc2ccc(C3=NCCO3)cc2C(F)F)on1`, for which the MIC worked out at 0.05 µM (≈ 0.0182 µg/mL) in data set [1]; 2 µM (≈ 0.729 µg/mL) in [2]; 0.9 µM (≈ 0.328 µg/mL) in [3]; 0.06 µM (≈ 0.0219 µg/mL) in data set [4]; 0.3 µM (≈ 0.109 µg/mL) in data set [5]; 0.08 µM (≈ 0.0292 µg/mL) in data set [6]. In addition, the MIC in [7] was 1.7 µM (≈ 0.619 µg/mL); in [8], 2 µM (≈ 0.729 µg/mL); in data set [10], 0.05 µM (≈ 0.0182 µg/mL); in [11], 0.2 µM (≈ 0.0729 µg/mL); in data set [12], 0.09 µM (≈ 0.0328 µg/mL); in data set [14], 1 µM (≈ 0.364 µg/mL). Besides, the MIC in data set [15] was 0.05 µM (≈ 0.0182 µg/mL); in data set [16] it was 0.2 µM (≈ 0.0729 µg/mL); in [17], 2 µM (≈ 0.729 µg/mL); in data set [18], 0.8 µM (≈ 0.292 µg/mL); in data set [20], 0.02 µM (≈ 0.00729 µg/mL). For the same compound, the lipophilicity (logP) in data set [9] is 4.59. Also, the MTL in data set [13] stood at 17 µM. The same compound yielded an MIC80 in [19] of 2 µM (≈ 0.729 µg/mL).
`C=CCc1cc(C2=NCCO2)ccc1OCCCCCc1cc(C)no1`: the MIC in [1] came to 0.5 µM (≈ 0.177 µg/mL); in [2], 3.4 µM (≈ 1.21 µg/mL); in [3], 3.4 µM (≈ 1.21 µg/mL); in data set [4] it was 0.08 µM (≈ 0.0284 µg/mL); in [5], 1.7 µM (≈ 0.603 µg/mL); in data set [6], 0.1 µM (≈ 0.0354 µg/mL). The MIC worked out at 2.1 µM (≈ 0.744 µg/mL) in data set [7]; 0.4 µM (≈ 0.142 µg/mL) in data set [8]; 0.08 µM (≈ 0.0284 µg/mL) in data set [10]; 1.6 µM (≈ 0.567 µg/mL) in data set [11]; 0.8 µM (≈ 0.284 µg/mL) in data set [12]; 1.1 µM (≈ 0.39 µg/mL) in data set [14]. For the same compound, the MIC turned out to be 0.4 µM (≈ 0.142 µg/mL) in [15]; 1.1 µM (≈ 0.39 µg/mL) in data set [16]; 3.4 µM (≈ 1.21 µg/mL) in [17]; 1.4 µM (≈ 0.496 µg/mL) in data set [18]; 0.6 µM (≈ 0.213 µg/mL) in [20]. In data set [9], this compound showed a logP of 4.93. Besides, in data set [13], the MTL was 8.8 µM. This compound also registered an MIC80 in data set [19] of 2.1 µM (≈ 0.744 µg/mL).
For the compound `Cc1cc(CCCCOc2ccc(C3=NCCO3)cc2Cl)on1`, the MIC stood at 0.2 µM (≈ 0.067 µg/mL) in data set [4] and 1 µM (≈ 0.335 µg/mL) in [14]. Further, the MTL in data set [13] came out at 9.3 µM. In data set [19], this compound yielded an MIC80 of 3.6 µM (≈ 1.21 µg/mL).
The corresponding values for `Cc1cc(CCCCCOc2ccc(C3=NCCO3)c(Cl)c2)on1` are 0.4 µM (≈ 0.14 µg/mL), 6.5 µM (≈ 2.27 µg/mL), 25 µM and 7 µM (≈ 2.44 µg/mL).
As for `C=Cc1cc(C2=NCCO2)ccc1OCCCCCc1cc(C)no1`, the MIC came to 0.5 µM (≈ 0.17 µg/mL) in data set [1]; 1.3 µM (≈ 0.443 µg/mL) in data set [2]; 1.7 µM (≈ 0.579 µg/mL) in data set [3]; 0.2 µM (≈ 0.0681 µg/mL) in data set [4]; 2.4 µM (≈ 0.817 µg/mL) in [5]; 0.3 µM (≈ 0.102 µg/mL) in data set [6]. For the same compound, the MIC was 1.6 µM (≈ 0.545 µg/mL) in data set [7]; 1.2 µM (≈ 0.409 µg/mL) in data set [8]; 0.2 µM (≈ 0.0681 µg/mL) in data set [10]; 0.7 µM (≈ 0.238 µg/mL) in [11]; 0.1 µM (≈ 0.034 µg/mL) in data set [12]; 0.8 µM (≈ 0.272 µg/mL) in data set [14]. The MIC in data set [15] was 0.09 µM (≈ 0.0306 µg/mL); in data set [16], 0.4 µM (≈ 0.136 µg/mL); in [17], 1.7 µM (≈ 0.579 µg/mL); in [18], 1.2 µM (≈ 0.409 µg/mL); in [20] it was 0.1 µM (≈ 0.034 µg/mL). In addition, the logP in data set [9] was 4.65. The MTL in [13] amounted to 18 µM. For the same compound, the MIC80 in data set [19] amounted to 1.6 µM (≈ 0.545 µg/mL).
Take `CCc1cc(C2=NCCO2)ccc1OCCCCCc1cc(C)no1`: the MIC in data set [1] stood at 0.1 µM (≈ 0.0342 µg/mL); in data set [2], 6.7 µM (≈ 2.29 µg/mL); in data set [3] it was 4 µM (≈ 1.37 µg/mL); in data set [4], 0.06 µM (≈ 0.0205 µg/mL); in data set [5], 3.2 µM (≈ 1.1 µg/mL); in [6], 0.09 µM (≈ 0.0308 µg/mL). Besides, the MIC in data set [7] is 1.9 µM (≈ 0.651 µg/mL); in [8], 0.1 µM (≈ 0.0342 µg/mL); in [10], 0.06 µM (≈ 0.0205 µg/mL); in data set [11] it was 0.4 µM (≈ 0.137 µg/mL); in [12] it was 0.1 µM (≈ 0.0342 µg/mL); in data set [14], 1.8 µM (≈ 0.616 µg/mL). Besides, the MIC came to 0.04 µM (≈ 0.0137 µg/mL) in data set [15]; 0.3 µM (≈ 0.103 µg/mL) in [16]; 1.1 µM (≈ 0.377 µg/mL) in [17]; 2 µM (≈ 0.685 µg/mL) in data set [18]; 0.07 µM (≈ 0.024 µg/mL) in data set [20]. For the same compound, the logP in data set [9] was found to be 4.71. Further, the MTL in data set [13] came out at 9.1 µM. The compound also returned an MIC80 in [19] of 2 µM (≈ 0.685 µg/mL).
With `Cc1cc(CCCCCOc2ccc(C3=NCCO3)cc2F)on1`, the MIC in data set [4] was 0.4 µM (≈ 0.133 µg/mL); in data set [14], above 9.3 µM. Besides, the MTL in data set [13] was 9.3 µM.
For `Cc1cc(CCCCCCCOc2ccc(C3=NCCO3)cc2)on1` [DISOXARIL] the same measures were 3.5 µM (≈ 1.2 µg/mL), above 18 µM and 18 µM.
Take `CCC(=O)Nc1cc(C2=NCCO2)ccc1OCCCCCc1cc(C)no1`: in data set [4], the MIC was determined as 7.3 µM (≈ 2.81 µg/mL). For the same compound, the MTL in data set [13] is 16 µM.
On to `Cc1cc(CCCCCOc2ccc(C3=NCCO3)cc2C=O)on1`, for which the MIC is 1.4 µM (≈ 0.479 µg/mL) in [4] and above 2.3 µM in [14]. Also, the MTL in data set [13] worked out at 2.3 µM.
For `Cc1cc(CCCCCOc2ccc(C3=NCCO3)cc2C(=O)O)on1`, the MIC result in [21] was “inactive”.

Values taken from ChEMBL document CHEMBL1123677, “Structure-activity studies of 5-[[4-(4,5-dihydro-2-oxazolyl) phenoxy]alkyl]-3-methylisoxazoles: inhibitors of picornavirus uncoating” (J Med Chem, 1987).
